One may read the MIC as the lowest concentration that inhibits growth of the organism. Low values mean greater potency, high ones weaker potency.

In brackets after ≈: the same amount, converted by molar mass. Activity calls are given as the source filed them. The rule behind the calls is not given here.

Assay [1] has as its system Aspergillus fumigatus. Put plainly: Antimicrobial activity against Aspergillus fumigatus isolate AT assessed as amount of mannose in the alkali-insoluble fraction at 0.04 ug/ml. It is filed as functional. The procedure, abridged:
(§1)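 Mycelia pretreated by culture with 0.04 μg/ml caspofungin. Cell wall boiled twice in Tris-EDTA-SDS-mercaptoethanol, then alkali-fractionated twice (1 M NaOH/0.05 M NaBH₄, 70°C). Alkali-insoluble fraction (100 μg) digested overnight at 37°C with recombinant endo-β(1,3)-glucanase LamA in pH 6.0 acetate buffer. Read by HPAEC and reducing-sugar assay; hexoses by GC with meso-inositol internal standard. Pretreated values are means of two samples.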

The test system of assay [2] is Aspergillus fumigatus. Description: Antimicrobial activity against Aspergillus fumigatus isolate AT assessed as FKS1 expression by RT-PCR relative to control. The class given is functional, organism-based. The method in brief: (§2)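 Strains grown 24 h at 37°C with shaking (150 rpm) in RPMI 1640, with and without 0.25 μg/ml caspofungin. FKS1 transcript measured by real-time PCR, normalised to housekeeping genes (BTU, PMA1). Reported as the expression ratio of AT isolate to each reference strain.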

The subject of assay [3] is Aspergillus fumigatus. Put plainly: Antimicrobial activity against Aspergillus fumigatus isolate AT assessed as amount of beta-(1,3)-glucan at 0.04 ug/ml. The class given is functional. The procedure, abridged: as §1
Assay [4] has as its system Aspergillus fumigatus. Put plainly: Ratio of FKS1 expression in Aspergillus fumigatus isolate AT to BTU expression in Aspergillus fumigatus 293 at 0.25 ug/ml by RT-PCR. It is filed as functional. The procedure, abridged:
as §2

Assay [5] has as its system Aspergillus fumigatus. Description: Ratio of FKS1 expression in Aspergillus fumigatus isolate AT to PMA1 expression in Aspergillus fumigatus 293 at 0.25 ug/ml by RT-PCR. The class given is functional. The method in brief:
as §2

Assay [6] deals with Aspergillus fumigatus. Description: Antimicrobial activity against Aspergillus fumigatus isolate AT infected in NMRI mouse assessed as survival rate at 2.25 mg/kg, ip. The class given is functional. To be noted: route intraperitoneal. The method in brief: (§3)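 NMRI mice (26 to 30 g) immunosuppressed with cyclophosphamide i.p., 200 mg/kg day −3 and 100 mg/kg day 0. Challenged i.v. on day 0 with 1.5 × 10⁵ CFU in groups of 10 to 13. Dosed in 0.25 ml on days 1 to 4 and 7 to 10: caspofungin i.p., posaconazole orally, or glucose i.p. as control. Scored daily. Survivors killed day 11. AT isolate run in two experiments.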

For assay [7], the system named is Aspergillus fumigatus. Put plainly: Ratio of FKS1 expression in Aspergillus fumigatus isolate AT to PMA1 expression in Aspergillus fumigatus ATCC 13073 at 0.25 ug/ml by RT-PCR. It is filed as functional. The method in brief: as §2
The subject of assay [8] is Aspergillus fumigatus. Put plainly: Antimicrobial activity against Aspergillus fumigatus isolate AT assessed as partial growth inhibition by microdilution method. It is filed as functional, organism-based. The method in brief:
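Broth microdilution MEC by EUCAST and CLSI methods (one lab used a modified EUCAST inoculum of 5 × 10⁴ cells/ml). Plates inoculated with spores and incubated at 35°C for 24 to 48 h. MEC taken as the lowest concentration giving aberrant growth, read by light microscopy.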

The subject of assay [9] is Aspergillus fumigatus. Description: Antimicrobial activity against Aspergillus fumigatus isolate DK by Etest method. The class given is functional. The method in brief:
(§4)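 Etest on RPMI 1640-2% glucose agar plates, run per the manufacturer's recommendations. Caspofungin Etest end point read after 2 days of incubation.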

Assay [10] concerns Aspergillus fumigatus. Put plainly: Antimicrobial activity against Aspergillus fumigatus isolate AT infected in NMRI mouse assessed as reduction in galactomannan index relative to control. It is filed as functional, organism-based. The procedure, abridged: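 Mice (NMRI) immunosuppressed with cyclophosphamide i.p. (200 mg/kg day −3, 100 mg/kg day 0). Challenged i.v. on day 0 with 1.5 × 10⁵ CFU. Treated on days 1–4 and 7–10 with caspofungin i.p. 2.25 mg/kg, posaconazole orally 5 or 20 mg/kg, or glucose i.p. (controls). Serum galactomannan index measured by Platelia ELISA on day 11 in survivors.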

The test system of assay [11] is Aspergillus fumigatus. Description: Antimicrobial activity against Aspergillus fumigatus isolate AT assessed as amount of glucose in the alkali-insoluble fraction at 0.04 ug/ml. It is filed as functional. The procedure, abridged: as §1
The test system of assay [12] is Aspergillus fumigatus. Put plainly: Antimicrobial activity against Aspergillus fumigatus isolate AT by Etest method. The class given is functional, organism-based. The procedure, abridged: as §4
The subject of assay [13] is Aspergillus fumigatus. Put plainly: Antimicrobial activity against Aspergillus fumigatus isolate AT assessed as amount of galactose in the alkali-insoluble fraction at 0.04 ug/ml. The class given is functional. The procedure, abridged:
as §1

For assay [14], the system named is Aspergillus fumigatus. Description: Ratio of FKS1 expression in Aspergillus fumigatus isolate AT to BTU expression in Aspergillus fumigatus ATCC 13073 at 0.25 ug/ml by RT-PCR. The class given is functional. The method in brief: as §2
Assay [15] relates to Aspergillus fumigatus. Put plainly: Antimicrobial activity against Aspergillus fumigatus isolate A29 by Etest method. It is filed as functional.
Assay [16] relates to Aspergillus fumigatus. Description: Antimicrobial activity against Aspergillus fumigatus isolate DK by microdilution method. The class given is functional. To be noted: read-out: MEC. The procedure, abridged: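 Broth microdilution by the EUCAST method for spore-forming moulds (C. krusei ATCC 6258 control), also a modified EUCAST version with 5 × 10⁴ cells/ml inoculum. Spore-inoculated plates incubated at 35°C for 24 to 48 h, read visually and spectrophotometrically. Azole MIC = lowest dilution giving no growth, ignoring single surface colonies. Echinocandin MEC = lowest concentration giving aberrant growth.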
On the technique in general: In broth dilution the organism is exposed to a series of concentrations in liquid medium.

The test system of assay [17] is Aspergillus fumigatus. Description: Antimicrobial activity against Aspergillus fumigatus isolate DK infected in NMRI mouse assessed as survival rate at 2.25 mg/kg, ip. The class given is functional. The settings on record: route intraperitoneal. The method in brief:
as §3

Assay [18] relates to Aspergillus fumigatus. Put plainly: Antimicrobial activity against Aspergillus fumigatus isolate AT infected in NMRI mouse assessed as survival rate at 20 mg/kg, po. It is filed as functional. The method in brief: as §3
Assay [19] relates to Aspergillus fumigatus. Put plainly: Antimicrobial activity against Aspergillus fumigatus isolate DK infected in NMRI mouse assessed as survival rate at 20 mg/kg, po. It is filed as functional. The procedure, abridged: as §3
The subject of assay [20] is Aspergillus fumigatus. Description: Antimicrobial activity against Aspergillus fumigatus isolate AT infected in NMRI mouse assessed as survival rate at 5 mg/kg, po. The class given is functional. The procedure, abridged:
as §3

Assay [21] concerns Aspergillus fumigatus. Description: Antimicrobial activity against Aspergillus fumigatus isolate DK infected in NMRI mouse assessed as survival rate at 5 mg/kg, po. It is filed as functional. The method in brief:
as §3

Consider `CC[C@H](C)C[C@H](C)CCCCCCCCC(=O)N[C@H]1C[C@@H](O)[C@@H](NCCN)NC(=O)[C@@H]2[C@@H](O)CCN2C(=O)[C@H]([C@H](O)CCN)NC(=O)[C@H]([C@H](O)[C@@H](O)c2ccc(O)cc2)NC(=O)[C@@H]2C[C@@H](O)CN2C(=O)[C@H]([C@@H](C)O)NC1=O` [CASPOFUNGIN], for which the Activity in the assay with Aspergillus fumigatus [1] amounted to 10%; in the assay on Aspergillus fumigatus [3], 81%; with Aspergillus fumigatus [9] it was 0.125 µg/mL; with Aspergillus fumigatus [11] it was 74%; in the assay on Aspergillus fumigatus [13] it was 16%. Moreover, the outcome with Aspergillus fumigatus [2] and with Aspergillus fumigatus [12] was inactive. The Ratio with Aspergillus fumigatus [4] worked out at 2.78; in the assay on Aspergillus fumigatus [5], 2.9; in the assay on Aspergillus fumigatus [7], 3.5; with Aspergillus fumigatus [14], 3.41. Also, the survival at 2.25 mg/kg worked out at 25% in the assay with Aspergillus fumigatus [6] and 100% in the assay on Aspergillus fumigatus [17]. The outcome with Aspergillus fumigatus [8] and with Aspergillus fumigatus [10] was Active. This molecule also registered a minimal inhibitory concentration (MIC) in the assay with Aspergillus fumigatus [15] of 0.094 µg/mL (≈ 0.086 µM). In addition, the minimal effective concentration in the assay with Aspergillus fumigatus [15] (in the assay text read “by microdilution method” for “by Etest method”, read-out: MEC) came to 0.04 µg/mL; in the assay on Aspergillus fumigatus [16] it was 0.25 µg/mL.
For the molecule `CC[C@@H]([C@H](C)O)n1ncn(-c2ccc(N3CCN(c4ccc(OC[C@@H]5CO[C@@](Cn6cncn6)(c6ccc(F)cc6F)C5)cc4)CC3)cc2)c1=O` [POSACONAZOLE], the survival at 20 mg/kg in the assay on Aspergillus fumigatus [18] was 75%; in the assay with Aspergillus fumigatus [19], 25%. Further, the figures for the survival at 5 mg/kg in the assay on Aspergillus fumigatus [20] and in the assay on Aspergillus fumigatus [21] were 70% and 16.7%, respectively.

Values taken from ChEMBL document CHEMBL1275502, “Establishing in vitro-in vivo correlations for Aspergillus fumigatus: the challenge of azoles versus echinocandins” (2008).
